Legend:
[1] = molecular target: Gamma-aminobutyric acid type B receptor subunit 1 (Rattus norvegicus, UniProt Q9Z0U4); assay: Inhibition of binding of [3H]CGP-27492 to gamma-aminobutyric acid type B receptor of rat cortex.
[2] = species on record: Rattus norvegicus; assay: The compound was tested for enhancement of electrically induced release of [3H]GABA from rat cortical slices.; type: functional
How it was run: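 Rat cerebral cortex slices were electrically stimulated at 2 Hz, and the increase in GABA release was measured in quadruplicate. EC150, the concentration giving a 50% increase in GABA release, came from computer-aided curve fitting. Where no EC150 was given, the value is the percent increase at 10^-4 M or 10^-5 M.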

[3] = Inhibition of [3H]DCKA binding to N-methyl-D-aspartate glutamate receptor 1 of central nervous system; conditions: concentration not given here
[4] = molecular target: Glutamate receptor ionotropic kainate (Homo sapiens) (UniProt P39086+Q16478+Q16099+Q13002+Q13003); assay: Inhibition of [3H]kainate binding to Ionotropic glutamate receptor kainate of central nervous system; type: protein-complex assay; conditions: concentration not given here
[5] = molecular target: Histamine H1 receptor (Homo sapiens) (UniProt P35367); assay: Inhibition of [3H]doxepine binding to histamine-1 receptor of central nervous system.; conditions: concentration not given here
Sequence of Histamine H1 receptor (Homo sapiens) (P35367 whole entry): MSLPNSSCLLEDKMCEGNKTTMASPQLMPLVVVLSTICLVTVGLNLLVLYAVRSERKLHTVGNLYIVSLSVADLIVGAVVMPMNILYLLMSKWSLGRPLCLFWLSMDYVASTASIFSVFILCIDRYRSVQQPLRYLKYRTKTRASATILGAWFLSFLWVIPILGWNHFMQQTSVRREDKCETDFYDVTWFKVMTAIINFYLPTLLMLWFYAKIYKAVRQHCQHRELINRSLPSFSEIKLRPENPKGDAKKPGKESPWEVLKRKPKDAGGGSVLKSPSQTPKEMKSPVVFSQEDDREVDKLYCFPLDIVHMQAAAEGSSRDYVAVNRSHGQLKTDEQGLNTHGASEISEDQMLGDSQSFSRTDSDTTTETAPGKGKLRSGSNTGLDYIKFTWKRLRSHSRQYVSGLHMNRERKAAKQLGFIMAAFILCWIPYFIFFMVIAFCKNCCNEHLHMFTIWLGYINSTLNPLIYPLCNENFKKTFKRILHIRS

[6] = molecular target: Glutamate receptor ionotropic AMPA (Homo sapiens) (UniProt P48058+P42263+P42262+P42261); assay: Inhibition of [3H]-AMPA binding to Quisqualate receptor of central nervous system; type: protein-complex assay; conditions: concentration not given here
[7] = Inhibition of [3H]5-HT binding to 5-hydroxytryptamine 1 receptor of central nervous system; conditions: concentration not given here
[8] = molecular target: Histamine H2 receptor (Homo sapiens) (UniProt P25021); assay: Inhibition of [3H]tiotidine binding to histamine 2 receptor of central nervous system; conditions: concentration not given here
Sequence of Histamine H2 receptor (Homo sapiens) (P25021 whole entry): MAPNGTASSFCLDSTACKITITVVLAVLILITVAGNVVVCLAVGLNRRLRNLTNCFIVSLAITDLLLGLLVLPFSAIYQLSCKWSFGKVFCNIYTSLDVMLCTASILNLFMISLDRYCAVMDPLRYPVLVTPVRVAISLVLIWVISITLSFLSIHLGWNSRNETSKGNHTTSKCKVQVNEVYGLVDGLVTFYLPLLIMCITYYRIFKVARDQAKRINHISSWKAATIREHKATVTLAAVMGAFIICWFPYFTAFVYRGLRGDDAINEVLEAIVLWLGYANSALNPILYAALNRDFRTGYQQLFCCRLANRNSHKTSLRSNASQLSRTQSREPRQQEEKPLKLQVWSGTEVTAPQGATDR

[9] = species on record: Rattus norvegicus; assay: Enhanced electrically induced release of [3H]GABA from rat cortical slices; agonist; type: functional; conditions: filed as agonist
How it was run: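 Electrically stimulated rat cerebral cortex slices at 2 Hz; [3H]GABA release measured. EC150 is the concentration giving a 50% increase in GABA release, obtained by computer-aided curve fitting. Run in quadruplicate; no standard deviations computed because curve slopes varied. Some entries are instead percent increase at a single concentration of 10^-4 or 10^-5 M.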

Sequence of Gamma-aminobutyric acid type B receptor subunit 1 (Q9Z0U4 whole entry): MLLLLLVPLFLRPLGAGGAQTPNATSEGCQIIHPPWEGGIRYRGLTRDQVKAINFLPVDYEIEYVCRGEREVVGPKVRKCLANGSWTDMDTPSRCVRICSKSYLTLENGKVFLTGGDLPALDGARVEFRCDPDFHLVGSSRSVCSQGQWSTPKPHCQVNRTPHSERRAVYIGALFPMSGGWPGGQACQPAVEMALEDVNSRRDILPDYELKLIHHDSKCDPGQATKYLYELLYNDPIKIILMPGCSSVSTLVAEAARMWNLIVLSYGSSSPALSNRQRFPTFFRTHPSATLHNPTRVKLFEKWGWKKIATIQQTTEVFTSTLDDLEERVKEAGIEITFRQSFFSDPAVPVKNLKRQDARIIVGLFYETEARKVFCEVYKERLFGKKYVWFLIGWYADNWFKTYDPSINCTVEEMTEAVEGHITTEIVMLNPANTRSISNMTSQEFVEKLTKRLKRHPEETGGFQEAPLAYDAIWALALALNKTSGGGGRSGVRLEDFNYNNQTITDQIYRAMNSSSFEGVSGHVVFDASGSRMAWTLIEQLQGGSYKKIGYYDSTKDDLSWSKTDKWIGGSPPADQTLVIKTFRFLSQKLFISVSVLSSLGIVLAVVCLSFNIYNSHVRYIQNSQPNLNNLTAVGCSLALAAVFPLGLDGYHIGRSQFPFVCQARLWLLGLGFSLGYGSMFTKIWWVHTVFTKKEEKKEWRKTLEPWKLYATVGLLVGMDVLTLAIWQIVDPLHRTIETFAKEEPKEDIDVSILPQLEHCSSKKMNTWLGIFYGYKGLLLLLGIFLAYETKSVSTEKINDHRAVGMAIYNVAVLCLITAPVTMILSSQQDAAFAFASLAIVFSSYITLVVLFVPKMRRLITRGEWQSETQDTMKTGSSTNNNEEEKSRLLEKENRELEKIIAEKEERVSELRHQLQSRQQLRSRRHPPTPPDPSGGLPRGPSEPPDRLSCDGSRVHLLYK

Compound | IC50 [1] | EC150 [2] | other results
CCOC(OCC)P(=O)(O)CC(O)CN (stereo not drawn) | 16 µM | 9 µM | –
NCCCP(=O)(O)C(O)c1ccccc1 (stereo not drawn) | 8 µM | 10 µM | –
CCCCP(=O)(O)CCCN [SGS-742] | – | 38 µM | inhibition [3]: 16%; inhibition [4]: 8%; inhibition [5]: 7%; inhibition [6]: 7%; inhibition [7]: 2%; inhibition [8]: 6%
NCC(O)CP(=O)(O)Cc1ccccc1 (stereo not drawn) | 8 µM | 4 µM | –
NCC(=O)CP(=O)(O)CC1CCCCC1 | 50 µM | 5 µM | –
CC(C)(C)P(=O)(O)CCCN | 73 µM | – | –
NCCCP(=O)(O)Cc1ccccn1 | 6 µM | 30 µM | –
NCCCP(=O)(O)CCCN | 29 µM | – | –
CC(C)OC(OC(C)C)P(=O)(O)CCCN | 18 µM | 47 µM | –
CCCCCCP(=O)(O)CCCN | 20 µM | 14 µM | –
CCOC(OCC)P(=O)(O)CCCN | 27 µM | 30 µM | –
CCCP(=O)(O)CCCN | 16 µM | 30 µM | –
NCCCP(=O)(O)CCC1CCCCO1 (stereo not drawn) | 2 µM | 30 µM | –
CCCCP(=O)(O)C(C)CCN (stereo not drawn) | 341 µM | 8 µM | –
NCCCP(=O)(O)Cc1ccccc1 | 10 µM | 5 µM | –
NC[C@H](O)CP(=O)(O)CC1CCCCC1 | 5 µM | 2 µM | –
CC(=O)CCP(=O)(O)CCCN | 1 µM | 4 µM | –
CCOC(OCC)P(=O)(O)C[C@@H](O)CN | 12 µM | 11 µM | –
NCCCP(=O)(O)CC1CC1 | 37 µM | 53 µM | –
CP(=O)(O)CC(CN)c1ccc(Cl)cc1 (stereo not drawn) | 9 µM | 28 µM | –
NCCCP(=O)(O)C1CCCO1 (stereo not drawn) | 34 µM | 89 µM | –
NCCCP(=O)(O)CC1CCCCO1 (stereo not drawn) | 32 µM | 12 µM | –
NCCCP(=O)(O)Cc1ccc(F)cc1 | 52 µM | 10 µM | –
NCCCP(=O)(O)CC1CCCCC1 | 4 µM | 3 µM | –
CCCC(F)(F)P(=O)(O)CCCN | 22 µM | 115 µM | –

Compound | IC50 [1] | EC150 [2] | other results
NC[C@H](O)CP(=O)(O)Cc1ccccc1 | 5 µM | 5 µM | –
CCCCP(=O)(O)CC(O)(CN)c1ccc(Cl)cc1 (stereo not drawn) | 7 µM | 45 µM | –
NC[C@@H](O)CP(=O)(O)Cc1ccccc1 | 32 µM | 11 µM | –
NCCCP(=O)(O)CN | 50 µM | 2 µM | –
NCCCP(=O)(O)CC(O)CNC(=O)c1ccccc1C(N)=O (stereo not drawn) | 2 µM | 9 µM | –
NCCCP(=O)(O)CCc1ccccc1 | 10 µM | 60 µM | –
NCC(=O)CP(=O)(O)CC1CC1 | 14 µM | 3 µM | –
NCCCP(=O)(O)C1CCCCO1 (stereo not drawn) | 39 µM | 144 µM | –
NC[C@@H](O)CP(=O)(O)CC1CCCCC1 | 6 µM | 4 µM | –
CCCOC(OCCC)P(=O)(O)CCCN | 28 µM | 60 µM | –
CP(=O)(O)CC(O)(CN)c1ccc(Cl)cc1 (stereo not drawn) | 6 µM | 30 µM | –
CCCCP(=O)(O)CC(O)CN (stereo not drawn) | 29 µM | 8 µM | –
CC(C)CP(=O)(O)CCCN | 14 µM | 98 µM | –
CCOC(OCC)P(=O)(O)CC(CN)c1ccc(Cl)cc1 (stereo not drawn) | 21 µM | 11 µM | –
NCCCP(=O)(O)CCC1CCCCC1 | 2 µM | 13 µM | –
CCCCP(=O)(O)C(O)CCN (stereo not drawn) | 37 µM | – | –
CCCCP(=O)(O)CC(C)(O)CN (stereo not drawn) | 45 µM | – | –
CP(=O)(O)CCCN | – | – | EC150 [9]: Agonist
NCCCP(=O)(O)c1ccccc1 | 126 µM | – | –
CCP(=O)(O)CCCN | 2 µM | 118 µM | –
NCC(O)CP(=O)(O)CC1CCCCC1 (stereo not drawn) | 5 µM | 8 µM | –
CCCCP(=O)(O)CC(=O)CN | – | 6 µM | –
CCCC(O)P(=O)(O)CCCN (stereo not drawn) | 18 µM | 44 µM | –
NCCC[PH](=O)O | 0.005 µM | – | EC150 [9]: Agonist
CCCCOC(OCCCC)P(=O)(O)CCCN | 20 µM | 300 µM | –
